Consider six compounds from publication PMC4431946 (Journal of the American Chemical Society, 2015).

Like-named read-outs stand apart in the source and are kept apart here.

The target in test [1] is T1, rat nNOS (Rattus norvegicus, UniProt P29476). The experiment in a line: Hemoglobin NO generation assay. In kind it is biochemical.
The target of test [2] is T1, rat nNOS. The test can be described thus: Irreversible inhibition kinetics. In kind it is biochemical. The note with it: for time-dependent inactivation of nNOS: result in words.
In test [3] the target is ferric nNOS (Rattus norvegicus, UniProt P29476). The test can be described thus: Spectral titration of ferric nNOS-H4B. In kind it is binding. In a few lines:
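Ferric full-length rat nNOS-H4B, 5 µM, in 50 mM HEPES pH 7.5 with 100 mM NaCl, titrated by 1–2 µL additions of test compound. Difference spectra recorded from 350–550 nm. Peak (~455 nm) minus trough (400 nm) absorbance plotted against ligand concentration.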

The target in test [4] is ferrous nNOS (Rattus norvegicus, UniProt P29476). The experiment in a line: Spectral titration of dithionite-reduced. The class given is binding. In a few lines:
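Full-length rat nNOS-H4B reduced with dithionite and desalted under anaerobic conditions in a glovebox. Degassed 50 mM HEPES pH 7.5 with 100 mM NaCl; compound stocks made in degassed buffer. Test compound added in 1–2 µL portions from 1, 5 and 20 mM stocks, totalling <2% of volume. Double-beam scans from 350–600 nm, repeated until stable. Peak (~455 nm) minus trough (410 nm) absorbance fitted with a quadratic function for apparent Ks.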

For test [5], the target named is nNOS (Rattus norvegicus, UniProt P29476). The experiment in a line: LC/MS of amino acid metabolites after inactivation of nNOS by 1. In kind it is biochemical. Particulars: 56 µM of 1, 37 °C, 3 h.
In test [6] the target is T1, rat nNOS. Particulars: result in words; reported earlier; cited from earlier work.

Chain of ferrous nNOS (P29476 whole entry): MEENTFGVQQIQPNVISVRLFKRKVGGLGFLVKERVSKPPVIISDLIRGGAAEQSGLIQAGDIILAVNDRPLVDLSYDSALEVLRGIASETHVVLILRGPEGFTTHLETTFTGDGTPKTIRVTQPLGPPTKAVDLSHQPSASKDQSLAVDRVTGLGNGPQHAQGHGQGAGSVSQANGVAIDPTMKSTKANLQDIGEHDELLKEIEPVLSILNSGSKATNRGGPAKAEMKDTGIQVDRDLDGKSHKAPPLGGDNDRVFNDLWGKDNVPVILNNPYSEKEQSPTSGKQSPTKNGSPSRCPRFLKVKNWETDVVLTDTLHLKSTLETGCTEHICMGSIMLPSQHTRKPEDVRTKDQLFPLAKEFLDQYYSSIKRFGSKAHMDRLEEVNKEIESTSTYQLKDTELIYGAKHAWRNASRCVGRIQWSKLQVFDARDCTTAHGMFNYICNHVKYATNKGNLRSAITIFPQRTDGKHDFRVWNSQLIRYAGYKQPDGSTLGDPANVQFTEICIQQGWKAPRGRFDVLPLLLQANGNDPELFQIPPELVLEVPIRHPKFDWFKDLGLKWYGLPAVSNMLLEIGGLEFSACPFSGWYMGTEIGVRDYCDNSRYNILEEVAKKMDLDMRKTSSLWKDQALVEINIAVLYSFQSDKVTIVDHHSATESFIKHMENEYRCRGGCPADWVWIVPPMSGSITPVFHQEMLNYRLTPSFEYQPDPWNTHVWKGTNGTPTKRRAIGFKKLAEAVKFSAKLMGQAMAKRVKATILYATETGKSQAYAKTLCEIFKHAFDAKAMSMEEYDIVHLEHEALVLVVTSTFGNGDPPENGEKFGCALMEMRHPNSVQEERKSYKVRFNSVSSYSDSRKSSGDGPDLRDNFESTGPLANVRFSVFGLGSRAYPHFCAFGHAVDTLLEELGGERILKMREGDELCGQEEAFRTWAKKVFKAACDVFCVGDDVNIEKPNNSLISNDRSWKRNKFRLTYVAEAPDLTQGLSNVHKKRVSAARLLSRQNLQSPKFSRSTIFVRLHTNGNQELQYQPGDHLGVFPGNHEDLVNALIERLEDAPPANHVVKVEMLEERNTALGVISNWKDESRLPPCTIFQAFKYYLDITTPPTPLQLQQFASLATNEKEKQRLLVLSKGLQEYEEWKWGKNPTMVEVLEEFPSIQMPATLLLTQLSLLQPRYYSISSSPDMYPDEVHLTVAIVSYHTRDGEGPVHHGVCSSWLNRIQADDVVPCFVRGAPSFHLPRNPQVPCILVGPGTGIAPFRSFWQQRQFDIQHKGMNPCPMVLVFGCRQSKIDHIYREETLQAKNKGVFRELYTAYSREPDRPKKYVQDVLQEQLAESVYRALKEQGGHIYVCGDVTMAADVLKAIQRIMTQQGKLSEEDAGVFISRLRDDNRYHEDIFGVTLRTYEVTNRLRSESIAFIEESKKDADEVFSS
Chain of ferric nNOS (P29476 whole entry): as above

With `N=C(CO)NCCC[C@H](N)C(=O)O` [compound 5, (S)-2-Amino-5-(2-hydroxyacetimidamido)pentanoic acid], in test [1], the IC50 came to 13 ± 0.67 µM and the Ki was found to be 1.5 ± 0.08 µM. In addition, the “time-dependent inactivation of nNOS” value in test [2] is “neither was a time-dependent inhibitor”.

Consider `CS(=O)(=O)CC(=N)NCCC[C@H](N)C(=O)O` [compound 3, (S)-2-Amino-5-(2-(methylsulfonyl)acetimidamido)pentanoic acid], for which, in test [1], the IC50 came to 507 ± 49 µM and the Ki is 58.3 ± 5.6 µM. Also, the “time-dependent inactivation of nNOS” value in test [2] is “neither showed time-dependent inactivation”.

In test [1], `N=C(CS)NCCC[C@H](N)C(=O)O` [compound 6, (S)-2-Amino-5-(2-mercaptoacetimidamido)pentanoic acid] yielded an IC50 of 3.64 ± 0.15 µM and a Ki of 0.42 ± 0.017 µM. In addition, in test [2], the Ki came out at 2.9 ± 0.2 µM; the kinact is 0.000767 s⁻¹; the kinact/KI is 267 M⁻¹ s⁻¹; the “time-dependent inactivation of nNOS” value was “time- and concentration-dependent inactivator”. Moreover, the “inactivation rate (kinact) relative to 1” value in test [2] (6 versus 1) is on record as “about half the inactivation rate”. Also, the Kd in test [3] was determined as 1.8 ± 0.1 µM. The “heme ligand type from difference spectra” value in test [3] (ferric nNOS-H4B) is “type-II ligand”. In addition, the Kd in test [4] amounted to 1.6 ± 0.3 µM. For the same compound, the “heme ligand type from difference spectra” value in test [4] (dithionite-reduced nNOS-H4B) is recorded as “still a type-II ligand”.

On to `C[S+]([O-])CC(=N)NCCC[C@H](N)C(=O)O` (stereo partly drawn) [compound 2, (2S)-2-Amino-5-(2-(methylsulfinyl)acetimidamido)pentanoic acid], for which, in test [1], inhibition was half-maximal at 461 ± 20 µM (IC50) and the Ki is 53 ± 2.4 µM. For the same compound, the “time-dependent inactivation of nNOS” value in test [2] is recorded as “neither showed time-dependent inactivation”.

As to `N=C(C=O)NCCC[C@H](N)C(=O)O` [compound 4, (S)-2-Amino-5-(2-oxoacetimidamido)pentanoic acid], in test [1], half-maximal inhibition (IC50) was put at 199 ± 7.1 µM and the Ki amounted to 22.9 ± 0.82 µM. Also, the “time-dependent inactivation of nNOS” value in test [2] is “neither was a time-dependent inhibitor”.

As to `CSCC(=N)NCCC[C@H](N)C(=O)O` [compound 1, (S)-2-Amino-5-(2-(methylthio)acetimidamido)pentanoic acid], the “time-dependent inactivation of nNOS” value is given as “inactivator of nNOS” in test [2] and “time-dependent irreversible inhibitor of nNOS” in test [6]. Also, the “amount of 2 produced from the inactivation of nNOS by 1” value in test [5] is “Approximately 0.53 µM”.

For orientation: IC50 means the concentration that gives 50% inhibition. A word on the kinact: it is the rate constant of inactivation at saturating inhibitor. Usually kinact/KI stands for the second-order rate constant of inactivation. One may read the Kd as a measure of binding affinity in units of concentration.
